Assay [1] is described as follows: Neuroprotective activity in Wistar rat hippocampi primary neuronal cells assessed as protection against serum-deprivation induced cell death at 0.1 uM after 24 hrs by MTT assay. Format: functional, Hippocampus, Primary neuron. The procedure, abridged:
(§1)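 Mixed neuron-glia cultures from E18 Wistar rat hippocampi (Neurobasal plus 10% FCS), used at 11 days in vitro. Medium replaced by saline to withdraw serum; cells held 24 h with compound. Cell survival measured by MTT reduction, expressed as % protection.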

The nature of assay [2]: Neuroprotective activity in Wistar rat hippocampi primary neuronal cells assessed as protection against oxygen-glucose deprivation induced cell death at 0.1 uM after 18 hrs by MTT assay. Format: functional, Hippocampus, Primary neuron. A general note: Tetrazolium assays rely on reduction of a dye to a coloured formazan, in cell work by metabolically active cells.
Assay [3] has as its system Rattus norvegicus. Briefly: Neuroprotective activity against permanent middle cerebral artery occlusion-induced focal ischemia in Sprague-Dawley rat assessed as decrease in total cerebral infract volume at 40 ug/kg/h, iv administered 1 hr before ischemia and 1 hr after ischemia measured after 24 hrs (reference value: 546 +/- 51 mm3). Format: functional.
For assay [4], the system named is Rattus norvegicus. Briefly: Neuroprotective activity in permanent middle cerebral artery occlusion-induced ischemic in Sprague-Dawley rat assessed as decrease in cortical infract volume at 40 ug/kg/h, iv administered 1 hr before ischemia and 1 hr after ischemia measured after 24 hrs (reference value: 399 +/- 38 mm3). Format: functional.
Assay [5] relates to Rattus norvegicus. In words: Neuroprotective activity in permanent middle cerebral artery occlusion-induced ischemic in Sprague-Dawley rat assessed as decrease in sub-cortical infract volume at 40 ug/kg/h, iv administered 1 hr before ischemia and 1 hr after ischemia measured after 24 hrs (reference value: 147 +/- 23 mm3). Format: functional.
Assay [6] is described as follows: Neuroprotective activity in Wistar rat hippocampi primary neuronal cells assessed as protection against serum-deprivation induced cell death at 1 uM after 24 hrs by MTT assay. Format: functional, Hippocampus, Primary neuron. The procedure, abridged: as §1
Assay [7] is described as follows: Neuroprotective activity in Wistar rat hippocampi primary neuronal cells assessed as protection against oxygen-glucose deprivation induced cell death at 1 uM after 18 hrs by MTT assay. Format: functional, Hippocampus, Primary neuron.
Assay [8] is described as follows: Neuroprotective activity in Wistar rat hippocampi primary neuronal cells assessed as protection against glutamate-induced cell death at 1 uM treated 30 min before glutamate challenge measured after 22 hrs by MTT assay. Format: functional, Hippocampus, Primary neuron. The procedure, abridged: (§2)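 E18 fetal Wistar rat hippocampal neurons in neuron-enriched culture (Neurobasal, 2% B27, poly-L-lysine), used at 11 days in vitro. Compound added 30 min before 1 mM glutamate, exposure 22 h. Survival by MTT (mitochondrial dehydrogenase) read-out, reported as % protection.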

For assay [9], the target named is T1, 5-hydroxytryptamine receptor 1A (Rattus norvegicus, UniProt P19327).
T1 sequence (P19327 whole entry): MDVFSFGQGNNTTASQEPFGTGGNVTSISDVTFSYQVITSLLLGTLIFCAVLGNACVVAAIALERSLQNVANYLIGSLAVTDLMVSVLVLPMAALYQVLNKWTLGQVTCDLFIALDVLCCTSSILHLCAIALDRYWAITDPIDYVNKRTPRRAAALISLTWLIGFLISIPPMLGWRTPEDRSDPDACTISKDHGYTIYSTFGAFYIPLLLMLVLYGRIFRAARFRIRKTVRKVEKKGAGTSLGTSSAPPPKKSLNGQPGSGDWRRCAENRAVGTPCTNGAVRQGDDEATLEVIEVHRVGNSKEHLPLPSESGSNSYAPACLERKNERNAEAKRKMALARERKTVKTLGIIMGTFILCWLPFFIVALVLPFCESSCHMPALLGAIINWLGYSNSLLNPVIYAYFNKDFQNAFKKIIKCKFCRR
Briefly: Displacement of [3H]-8-OH-DPAT from 5-HT1A receptor in Sprague-Dawley albinus rat cerebral cortex membranes after 15 mins. Format: cell membranes, Membrane.

Assay [10] concerns the target 5-hydroxytryptamine receptor 2A (Rattus norvegicus, UniProt P14842). In words: Displacement of [3H]ketanserin from 5HT2A receptor in Sprague-Dawley albinus rat frontal cortex membranes after 15 mins. Format: cell membranes, Membrane. The procedure, abridged:
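Rat frontal cortex membranes (male Sprague–Dawley, 180–200 g). Nonspecific binding was set with 1 μM cinanserin.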
For orientation: In a radioligand displacement assay an active substance lowers the binding of a labelled ligand.

The target of assay [11] is T2, 5-hydroxytryptamine receptor 1A (Homo sapiens) (UniProt P08908).
T2 sequence (whole entry): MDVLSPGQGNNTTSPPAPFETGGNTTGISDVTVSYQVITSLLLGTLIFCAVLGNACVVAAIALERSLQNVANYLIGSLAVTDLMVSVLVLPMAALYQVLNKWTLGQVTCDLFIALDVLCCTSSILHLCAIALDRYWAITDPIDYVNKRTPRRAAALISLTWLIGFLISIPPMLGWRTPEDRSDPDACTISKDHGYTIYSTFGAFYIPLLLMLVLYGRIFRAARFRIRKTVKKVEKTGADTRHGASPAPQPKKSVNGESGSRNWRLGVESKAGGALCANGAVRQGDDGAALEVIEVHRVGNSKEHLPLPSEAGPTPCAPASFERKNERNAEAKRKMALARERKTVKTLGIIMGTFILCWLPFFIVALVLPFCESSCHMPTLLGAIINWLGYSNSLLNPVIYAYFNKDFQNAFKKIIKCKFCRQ
In words: Partial agonist activity at human 5HT1A receptor expressed in human HeLa cells assessed as inhibition of forskolin-stimulated cAMP production pretreated 20 mins before forskolin challenge measured after 2 hrs by RIA. Format: functional, cell-based. The procedure, abridged: (§3)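 HeLa cells stably expressing the h5-HT1AR, grown in DMEM with 2 mM glutamine, 1 mM pyruvate and 10% heat-inactivated FCS, and used after 2–3 days at about 7.5 × 10^4 cells/well. After a PBS wash, cells were incubated 10 min in PBS with 0.5 mM isobutylmethylxanthine and 10 μM forskolin, with or without compound. The reaction was stopped with ice-cold ethanol, extracted 2 h and lyophilized; cAMP was measured by RIA.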
(In general: Changes in cAMP serve as a functional read-out for many G protein-coupled receptors.)

The target of assay [12] is T2, 5-hydroxytryptamine receptor 1A (Homo sapiens). In words: Agonist activity at human 5HT1A receptor expressed in human HeLa cells assessed as inhibition of forskolin-stimulated cAMP production pretreated 20 mins before forskolin challenge measured after 2 hrs by RIA relative to control. Format: functional, cell-based.
For assay [13], the target named is T3, 5-hydroxytryptamine receptor 1A (Homo sapiens, UniProt P08908).
T3 sequence (P08908 whole entry): T2 sequence (whole entry)
In words: Agonist activity at human 5HT1A receptor expressed in human HeLa cells assessed as inhibition of forskolin-stimulated cAMP production […] measured after 2 hrs by RIA. Format: functional, cell-based. The procedure, abridged:
as §3

Assay [14] deals with Mus musculus. Briefly: Antihypothermic activity in ip dosed Swiss mouse assessed as inhibition of 8-OH-DPAT-induced hypothermia administered 30 mins before 8-OH-DPAT challenge measured after 15 to 60 mins. Format: functional. Conditions: read-out: MED. Put shortly: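 Male Swiss mice (23–28 g) were housed five per cage. Rectal temperature (probe at 2 cm) was read at 15, 30 and 60 min after injection. The response was the maximum fall from basal temperature, analysed by ANOVA with Student–Newman–Keuls test.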

Assay [15] can be described thus: Neuroprotective activity in Wistar rat hippocampi primary neuronal cells assessed as protection against glutamate-induced cell death at 0.1 uM treated 30 min before glutamate challenge measured after 22 hrs by MTT assay. Format: functional, Hippocampus, Primary neuron. The procedure, abridged:
as §2

The source of these data is ChEMBL document CHEMBL1926607 (J Med Chem, 2011).

Each structure is given as a SMILES string. Activity calls are given as the source filed them. No cut-off for these calls is given here.

5-hydroxytryptamine receptor 2A, sequence (P14842 whole entry): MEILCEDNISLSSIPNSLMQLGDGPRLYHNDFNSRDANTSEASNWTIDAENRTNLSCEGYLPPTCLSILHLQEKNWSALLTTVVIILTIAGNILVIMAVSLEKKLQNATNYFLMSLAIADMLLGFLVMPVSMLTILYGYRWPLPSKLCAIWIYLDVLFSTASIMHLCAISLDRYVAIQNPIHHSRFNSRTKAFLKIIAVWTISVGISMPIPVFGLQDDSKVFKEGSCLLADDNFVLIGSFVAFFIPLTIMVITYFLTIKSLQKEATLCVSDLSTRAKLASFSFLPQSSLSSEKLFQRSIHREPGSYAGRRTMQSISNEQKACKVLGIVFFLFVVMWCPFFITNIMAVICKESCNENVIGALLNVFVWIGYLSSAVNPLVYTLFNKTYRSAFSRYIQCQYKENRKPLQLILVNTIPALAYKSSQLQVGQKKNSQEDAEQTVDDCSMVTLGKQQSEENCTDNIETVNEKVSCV

For `O=C1c2ccccc2S(=O)(=O)N1CCCCNC[C@H]1CCc2ccccc2O1` [REPINOTAN], the Activity in assay [1] is reported as 31%; in assay [2], 78%; in [3], 377 mm3; in [4] it was 271 mm3; in [5] it was 106 mm3.

On to `CCCN(CCC)C1CCc2cccc(O)c2C1` (configuration not stated) [8-OH-DPAT], for which the values for the Activity in assay [6], in assay [7] and in assay [8] were 44%, 54% and 37%, respectively.

As for `O=C1C2CCCN2C(=O)N1CCCCNCc1ccc2ccccc2n1` (configuration not stated), the Ki (commonly a dissociation constant, usually derived from enzyme kinetics or from competition with a known ligand) in assay [9] was 8.3 nM; in assay [10], over 1000 nM. The outcome in assay [11] was Active. Also, the Emax – broadly, the size of the effect at its maximum, as opposed to the concentration needed – in [12] came out at 75.8%.

Turning to `O=C1c2ccccc2S(=O)(=O)N1CCCCNCC1CCc2ccccc2O1` (racemic), the EC50 (as a rule, the concentration giving half of the maximal effect) in assay [13] amounted to 1.5 nM. In addition, the Emax in assay [12] was 94.8%. For the same compound, the minimal effective dose in assay [14] was 0.15 mg/kg. Moreover, the Activity in assay [1] worked out at 26%; in [15] it was 16%.
